Experimental data from publication PMC5511061 (ACS infectious diseases, 2017).

Legend:
HsAdoMetDC = conditions: human versus T. brucei enzyme; cited from earlier work
[1] = biological target: T1, human AdoMetDC (HsAdoMetDC) (Homo sapiens, UniProt P17707); assay: RapidFire-MS end-point AdoMetDC activity assay, human enzyme; assay type: biochemical
T1 sequence (P17707 1-334): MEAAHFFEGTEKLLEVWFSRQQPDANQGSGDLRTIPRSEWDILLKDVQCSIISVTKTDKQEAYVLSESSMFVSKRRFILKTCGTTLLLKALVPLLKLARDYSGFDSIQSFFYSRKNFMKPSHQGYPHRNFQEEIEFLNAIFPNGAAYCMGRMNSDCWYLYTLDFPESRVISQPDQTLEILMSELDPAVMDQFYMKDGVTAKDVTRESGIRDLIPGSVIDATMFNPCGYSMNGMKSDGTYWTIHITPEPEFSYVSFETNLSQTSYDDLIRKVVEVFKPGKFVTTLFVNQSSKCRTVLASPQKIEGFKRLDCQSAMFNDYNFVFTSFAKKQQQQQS

[2] = In vitro metabolic stability in hepatic microsomes, human; assay type: in vitro ADME; conditions: both
[3] = test system: P-glycoprotein (human MDR1); assay: MDCKII-hMDR1 monolayer permeability assay; assay type: in vitro ADME; conditions: dog, MDCK-MDR1
T. brucei cells = assay: Rescue of cell growth inhibition with spermidine; assay type: cell-based, Trypanosoma brucei
[4] = test system: prozyme levels in T. brucei cells; assay: Western blotting analysis of prozyme expression levels in treated cells; assay type: cell-based, Trypanosoma brucei; conditions: cells grown 24 h with 1–2 × EC50 of compound versus vehicle
Procedure, shortened: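 Bloodstream-form T. brucei treated 24 h with test compound; DMSO vehicle as neutral control and a reference AdoMetDC inhibitor as positive control. Cells harvested, lysed and run on SDS-PAGE. Blots probed with rabbit polyclonal anti-T. brucei prozyme (1000-fold dilution, Tris-buffered saline, 5% blocker). Membrane cut by molecular-weight marker; upper section probed with rabbit anti-BiP (100,000-fold) as loading control. Prozyme compared with vehicle.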

[5] = test system: T. brucei brucei Lister 427 bloodstream-form (BSF) cells; assay: T. brucei cell viability growth assay; assay type: cell-based, Trypanosoma brucei brucei
[6] = In vitro metabolic stability in hepatic microsomes, mouse; assay type: in vitro ADME; conditions: male, CD-1, mouse

| Structure (SMILES) | fold more potent against HsAdoMetDC (HsAdoMetDC) [fold] | IC50 [1] [nM] | half-life at 1 μM [2] [h] | Papp A→B [3] [×10⁻⁶ cm/s] | EC50 (T. brucei cells; Trypanosoma brucei, read-out: T. brucei cell EC50, – Spd) [nM] | rescue of cell growth inhibition by spermidine supplementation (T. brucei cells; over 100× EC50 concentrations of compound, 1 mM spermidine) | Prozyme induction [4] | EC50 fold below measured IC50 on the enzyme [5] [fold] | EC50 ([5]; Trypanosoma brucei, 48 h, read-out: T. brucei cell EC50) [nM] | half-life at 1 μM [6] [h] |
| --- | --- | --- | --- | --- | --- | --- | --- | --- | --- | --- |
| Cl.Cl.Cl.N=C(N)c1cccc(/C=N/N=C(\N)N/N=C/c2cccc(C(=N)N)c2)c1 [CGP 40215A] | 500 |  |  |  |  |  |  |  |  |  |
| Cc1nc2c(N)ncnc2n1[C@@H]1O[C@H](CN(C)C/C=C\CN)[C@@H](O)[C@H]1O [Compound 1] |  | 110 | > 1.5 | 1.1 | 0.3 | full rescue | yes | 100 | 1.8 | > 1.5 |
